Converted amounts (≈) assume the structure as drawn. The source made the active and inactive calls. No cut-off for these calls is given here.
Legend:
Bacillus cereus [1] = assay: Antimicrobial activity against Bacillus cereus MTCC 7350 after 24 hrs by broth micro serial dilution method; type: functional; details: MTCC 7350, 24 h
In short: (§1)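 This was broth microdilution in autoclaved Mueller-Hinton broth. 150 µL of compound per well was serially diluted […], and 50 µL of test organism was added. Plates were incubated 24 h at 37 °C and optical density was read.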

Trichoderma viride [2] = assay: Antifungal activity against Trichoderma viride MTCC 1107 assessed as zone of inhibition at 80 uM after 48 hrs by disc diffusion method; type: functional; details: MTCC 1107, 48 h, read-out: IZ
In short: (§2)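 Spores from 4-day potato dextrose agar cultures, suspended in sterile water at 1.5 × 10⁵ CFU/mL. 0.2 mL was spread on potato dextrose agar. 5 mm filter-paper discs soaked with test compound were laid on the lawn. Incubation was 48 h at 28 °C, then the inhibition zone was measured in mm. Fluconazole was the positive control and acetone the negative control.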

Pseudomonas aeruginosa [3] = assay: Antimicrobial activity against Pseudomonas aeruginosa ATCC 15499 assessed as diameter of inhibition zone at 20 uM after 24 hrs by Kirby -Baur disc diffusion method; type: functional
In short: (§3)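 Kirby-Bauer disc diffusion was used. Acetone stocks (160 µM) were serially doubled down to 80, 40 and 20 µM. 4 µL of each went onto 5 mm sterile paper discs, which were dried 30 min at 50 °C. Inoculum was 1.5 × 10⁸ CFU/mL diluted to 3 × 10² CFU/mL, and 50 µL was spread on Mueller-Hinton agar. After 24 h at 37 °C the inhibition-zone diameter was measured. Ciprofloxacin served as positive control.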

Escherichia coli [4] = assay: Antimicrobial activity against Escherichia coli ATCC 35218 assessed as diameter of inhibition zone at 20 uM after 24 hrs by Kirby -Baur disc diffusion method; type: functional; details: ATCC 35218, 24 h, read-out: DIZ; in short: as §3
Trichoderma viride [5] = assay: Antifungal activity against Trichoderma viride MTCC 1107 assessed as zone of inhibition at 20 uM after 48 hrs by disc diffusion method; type: functional; details: MTCC 1107, 48 h, read-out: IZ; in short: as §2
Trichoderma viride [6] = assay: Antifungal activity against Trichoderma viride MTCC 1107 assessed as zone of inhibition at 40 uM after 48 hrs by disc diffusion method; type: functional; details: MTCC 1107, 48 h, read-out: IZ; in short: as §2
Aspergillus niger [7] = assay: Antifungal activity against Aspergillus niger MTCC 1108 after 48 hrs; type: functional
Staphylococcus aureus [8] = assay: Antimicrobial activity against Staphylococcus aureus ATCC 11632 assessed as diameter of inhibition zone at 80 uM after 24 hrs by Kirby -Baur disc diffusion method; type: functional; details: ATCC 11632, 24 h, read-out: DIZ; in short: as §3
Bacillus cereus [9] = assay: Antimicrobial activity against Bacillus cereus MTCC 7350 assessed as diameter of inhibition zone at 40 uM after 24 hrs by Kirby -Baur disc diffusion method; type: functional; in short: as §3
Salmonella typhi [10] = assay: Antimicrobial activity against Salmonella typhi ATCC 23564 assessed as diameter of inhibition zone at 40 uM after 24 hrs by Kirby -Baur disc diffusion method; type: functional
Salmonella typhi [11] = assay: Antimicrobial activity against Salmonella typhi ATCC 23564 assessed as diameter of inhibition zone at 80 uM after 24 hrs by Kirby -Baur disc diffusion method; type: functional, Salmonella enterica subsp. enterica serovar Typhi; details: Salmonella enterica, ATCC 23564, 24 h; read-out: DIZ
Pseudomonas aeruginosa [12] = assay: Antimicrobial activity against Pseudomonas aeruginosa ATCC 15499 assessed as diameter of inhibition zone at 80 uM after 24 hrs by Kirby -Baur disc diffusion method; type: functional; details: ATCC 15499, 24 h, read-out: DIZ; in short: as §3
Aspergillus flavus [13] = assay: Antifungal activity against Aspergillus flavus MTCC 1021 after 48 hrs; type: functional
Mus musculus = assay: Antiinflammatory activity in mouse assessed as inhibition of carrageenan-induced increase in paw volume at 200 mg/kg administered 1 hr prior to carrageenan challenge measured after 3 hrs relative to control; type: functional
In short: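 Mice were fasted 2 h and placed in groups of five. Controls received saline i.p. Phenylbutazone was given at 100 mg/kg i.p., curcumin at 200 mg/kg i.p., and derivatives at 200 mg/kg. After 1 h, 0.1 mL of 1% carrageenan in saline was injected subplantar into the right hind paw. Paw volume was followed by plethysmometer for 3 h, and % inhibition was calculated as (Vc − Vt)/Vc × 100.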

Curvularia lunata [14] = assay: Antifungal activity against Curvularia lunata MTCC 581 assessed as zone of inhibition at 40 uM after 48 hrs by disc diffusion method; type: functional; details: MTCC 581, 48 h, read-out: IZ; in short: as §2
HCT-116 = assay: Cytotoxicity against human HCT116 cells after 24 hrs by MTT assay; type: functional, cell-based
In short: (§4)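 The MTT assay seeded 5 × 10⁴ cells per well and grew them 24 h in RPMI 1640 with compound at 2.5–200 µM. Medium without cells was the blank and adriamycin the positive control. MTT was added for 4 h at 37 °C, formazan was solubilised, and absorbance was read at 570 nm. IC50 is the concentration that cuts viability 50% against untreated cells.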

Staphylococcus aureus [15] = assay: Antimicrobial activity against Staphylococcus aureus ATCC 11632 assessed as diameter of inhibition zone at 40 uM after 24 hrs by Kirby -Baur disc diffusion method; type: functional; in short: as §3
Curvularia lunata [16] = assay: Antifungal activity against Curvularia lunata MTCC 581 assessed as zone of inhibition at 20 uM after 48 hrs by disc diffusion method; type: functional; details: MTCC 581, 48 h, read-out: IZ; in short: as §2
Bacillus cereus [17] = assay: Antimicrobial activity against Bacillus cereus MTCC 7350 assessed as diameter of inhibition zone at 80 uM after 24 hrs by Kirby -Baur disc diffusion method; type: functional; details: MTCC 7350, 24 h, read-out: DIZ; in short: as §3
HeLa = assay: Cytotoxicity against human HeLa cells after 24 hrs by MTT assay; type: functional, cell-based; in short: as §4
Curvularia lunata [18] = assay: Antifungal activity against Curvularia lunata MTCC 581 after 48 hrs; type: functional; details: MTCC 581, 48 h
HepG2 = assay: Cytotoxicity against human HepG2 cells after 24 hrs by MTT assay; type: functional, cell-based; in short: as §4
Curvularia lunata [19] = assay: Antifungal activity against Curvularia lunata MTCC 581 assessed as zone of inhibition at 80 uM after 48 hrs by disc diffusion method; type: functional; details: MTCC 581, 48 h, read-out: IZ; in short: as §2
Trichoderma viride [20] = assay: Antifungal activity against Trichoderma viride MTCC 1107 after 48 hrs; type: functional; details: MTCC 1107, 48 h
Escherichia coli [21] = assay: Antimicrobial activity against Escherichia coli ATCC 35218 assessed as diameter of inhibition zone at 80 uM after 24 hrs by Kirby -Baur disc diffusion method; type: functional; details: ATCC 35218, 24 h, read-out: DIZ; in short: as §3
Pseudomonas aeruginosa [22] = assay: Antimicrobial activity against Pseudomonas aeruginosa ATCC 15499 assessed as diameter of inhibition zone at 40 uM after 24 hrs by Kirby -Baur disc diffusion method; type: functional; in short: as §3
Escherichia coli [23] = assay: Antimicrobial activity against Escherichia coli ATCC 35218 assessed as diameter of inhibition zone at 40 uM after 24 hrs by Kirby -Baur disc diffusion method; type: functional; details: ATCC 35218, 24 h, read-out: DIZ; in short: as §3
Pseudomonas aeruginosa [24] = assay: Antimicrobial activity against Pseudomonas aeruginosa ATCC 15499 after 24 hrs by broth micro serial dilution method; type: functional; details: ATCC 15499, 24 h; in short: as §1
Aspergillus niger [25] = assay: Antifungal activity against Aspergillus niger MTCC 1108 assessed as zone of inhibition at 80 uM after 48 hrs by disc diffusion method; type: functional; in short: as §2
Bacillus cereus [26] = assay: Antimicrobial activity against Bacillus cereus MTCC 7350 assessed as diameter of inhibition zone at 20 uM after 24 hrs by Kirby -Baur disc diffusion method; type: functional; in short: as §3
Staphylococcus aureus [27] = assay: Antimicrobial activity against Staphylococcus aureus ATCC 11632 assessed as diameter of inhibition zone at 20 uM after 24 hrs by Kirby -Baur disc diffusion method; type: functional; in short: as §3
Salmonella typhi [28] = assay: Antimicrobial activity against Salmonella typhi ATCC 23564 assessed as diameter of inhibition zone at 20 uM after 24 hrs by Kirby -Baur disc diffusion method; type: functional
Aspergillus flavus [29] = assay: Antifungal activity against Aspergillus flavus MTCC 1021 assessed as zone of inhibition at 80 uM after 48 hrs by disc diffusion method; type: functional; in short: as §2
Salmonella typhi [30] = assay: Antimicrobial activity against Salmonella typhi ATCC 23564 after 24 hrs by broth micro serial dilution method; type: functional, Salmonella enterica subsp. enterica serovar Typhi; details: Salmonella enterica, ATCC 23564, 24 h
QG-56 = assay: Cytotoxicity against human QG56 cells after 24 hrs by MTT assay; type: functional, cell-based; in short: as §4
Staphylococcus aureus [31] = assay: Antimicrobial activity against Staphylococcus aureus ATCC 11632 after 24 hrs by broth micro serial dilution method; type: functional; details: ATCC 11632, 24 h; in short: as §1
Escherichia coli [32] = assay: Antimicrobial activity against Escherichia coli ATCC 35218 after 24 hrs by broth micro serial dilution method; type: functional; details: ATCC 35218, 24 h; in short: as §1
[33] = Salmonella enterica subsp. enterica serovar Typhi
[34] = ATCC 15499, 24 h, read-out: DIZ
[35] = Salmonella enterica, ATCC 23564, 24 h, read-out: DIZ
[36] = ATCC 11632, 24 h, read-out: DIZ

In the case of COc1cc(/C=C/c2nn(-c3ccccc3)c(/C=C/c3ccc(O)c(OC)c3)c2/N=N/c2ccc(S(=O)(=O)Nc3cc(C)on3)cc2)ccc1O, the MIC (Bacillus cereus [1]) was over 80 µM, the zone of inhibition at 80 µM (Trichoderma viride [2]) was 13 mm and the “diameter of the inhibition zone (DIZ)” value (Pseudomonas aeruginosa [3]) was “inactive”. For the same compound, the zone of inhibition at 20 µM (Escherichia coli [4]) was 9 mm, the zone of inhibition at 20 µM (Trichoderma viride [5]) was 9 mm and the zone of inhibition at 40 µM (Trichoderma viride [6]) was 11 mm. For the same compound, the MIC (Aspergillus niger [7]) was “inactive”, the zone of inhibition at 80 µM (Staphylococcus aureus [8]) was 10 mm and the “diameter of the inhibition zone (DIZ)” value (Bacillus cereus [9]) was “inactive”. For the same compound, the “diameter of the inhibition zone (DIZ)” value (Salmonella typhi [10]; [33]) was “inactive”, the zone of inhibition at 80 µM (Salmonella typhi [11]) was 10 mm and the zone of inhibition at 80 µM (Pseudomonas aeruginosa [12]) was 11 mm. For the same compound, the MIC (Aspergillus flavus [13]) was “inactive”, the inhibition in vivo at 200 mg/kg (Mus musculus) was 25.8% and the zone of inhibition at 40 µM (Curvularia lunata [14]) was 11 mm. The IC50 (HCT-116) was “Not Active”, the “diameter of the inhibition zone (DIZ)” value (Staphylococcus aureus [15]) was “inactive” and the zone of inhibition at 20 µM (Curvularia lunata [16]) was 9 mm. It also gave a zone of inhibition at 80 µM (Bacillus cereus [17]) of 10 mm, an IC50 (HeLa) of 100 µM and an MIC (Curvularia lunata [18]) of 80 µM (≈ 56.4 µg/mL). For the same compound, the IC50 (HepG2) was “Not Active”, the zone of inhibition at 80 µM (Curvularia lunata [19]) was 13 mm and the MIC (Trichoderma viride [20]) was 40 µM (≈ 28.2 µg/mL). For the same compound, the zone of inhibition at 80 µM (Escherichia coli [21]) was 12 mm, the “diameter of the inhibition zone (DIZ)” value (Pseudomonas aeruginosa [22]) was “inactive” and the zone of inhibition at 40 µM (Escherichia coli [23]) was 10 mm. The MIC (Pseudomonas aeruginosa [24]) was over 80 µM, the “inhibition zone (IZ)” value (Aspergillus niger [25]) was “inactive” and the “diameter of the inhibition zone (DIZ)” value (Bacillus cereus [26]) was “inactive”. The “diameter of the inhibition zone (DIZ)” value (Staphylococcus aureus [27]) was “inactive”, the “diameter of the inhibition zone (DIZ)” value (Salmonella typhi [28]; [33]) was “inactive” and the “inhibition zone (IZ)” value (Aspergillus flavus [29]) was “inactive”. It also gave an MIC (Salmonella typhi [30]) of over 80 µM, an IC50 (QG-56) of over 100 µM and an MIC (Staphylococcus aureus [31]) of over 80 µM. For the same compound, the MIC (Escherichia coli [32]) was over 80 µM.

Work on O=C(O)c1cn(C2CC2)c2cc(N3CCNCC3)c(F)cc2c1=O [CIPROFLOXACIN] yielded an MIC (Bacillus cereus [1]) of 0.63 µM (≈ 0.209 µg/mL), a zone of inhibition at 20 µM (Pseudomonas aeruginosa [3]; [34]) of 31 mm and a zone of inhibition at 20 µM (Escherichia coli [4]) of 29 mm. For the same compound, the zone of inhibition at 80 µM (Staphylococcus aureus [8]) was 36 mm, the zone of inhibition at 40 µM (Bacillus cereus [9]; MTCC 7350, 24 h, read-out: DIZ) was 34 mm and the zone of inhibition at 40 µM (Salmonella typhi [10]; [35]) was 44 mm. The zone of inhibition at 80 µM (Salmonella typhi [11]) was 52 mm, the zone of inhibition at 80 µM (Pseudomonas aeruginosa [12]) was 38 mm and the zone of inhibition at 40 µM (Staphylococcus aureus [15]; [36]) was 32 mm. The zone of inhibition at 80 µM (Bacillus cereus [17]) was 37 mm, the zone of inhibition at 80 µM (Escherichia coli [21]) was 36 mm and the zone of inhibition at 40 µM (Pseudomonas aeruginosa [22]; [34]) was 34 mm. For the same compound, the zone of inhibition at 40 µM (Escherichia coli [23]) was 32 mm, the MIC (Pseudomonas aeruginosa [24]) was 1.25 µM (≈ 0.414 µg/mL) and the zone of inhibition at 20 µM (Bacillus cereus [26]; MTCC 7350, 24 h, read-out: DIZ) was 32 mm. For the same compound, the zone of inhibition at 20 µM (Staphylococcus aureus [27]; [36]) was 29 mm, the zone of inhibition at 20 µM (Salmonella typhi [28]; [35]) was 37 mm and the MIC (Salmonella typhi [30]) was 2.5 µM (≈ 0.828 µg/mL). For the same compound, the MIC (Staphylococcus aureus [31]) was 1.25 µM (≈ 0.414 µg/mL) and the MIC (Escherichia coli [32]) was 1.25 µM (≈ 0.414 µg/mL).

— ChEMBL document CHEMBL2384906, “Biological activity, design, synthesis and structure activity relationship of some novel derivatives of curcumin containing sulfonamides” (Eur J Med Chem, 2013)
